Laboratory results as given in ChEMBL document CHEMBL1142555, “Cytotoxic activity of some phenanthroindolizidine N-oxide alkaloids from Cynanchum vincetoxicum” (J Nat Prod, 2000).

Assays:
[1] = Cytotoxicity against drug-resistant human KB31 cells after 72 hrs by MTS reduction assay; assay type: functional, cell-based; settings: KB 3-1, 72 h, in the assay text read “drug-sensitive” for “drug-resistant”
Method in brief: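 KB-3-1 cells grown as monolayers in DMEM with 10% FBS at 37 °C and 5% CO2, harvested by trypsin at 70-80% confluence and seeded at 4 × 10^3/well for 24 h. Dilutions of DMSO stock in medium were added (DMSO ≤0.25% final, also in controls), six wells per concentration, for 72 h. Viable cells were read by MTS/PMS, 50 min, A492. IC50 came from three passages.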

[2] = Cytotoxicity against multidrug-resistant human KBV1 cells after 72 hrs by MTS reduction assay; assay type: functional, cell-based; settings: KB-V1, 72 h
Method in brief: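 KB-V1 multidrug-resistant line (P-170 glycoprotein) kept without vinblastine, using passages 5-15, in DMEM/10% FBS at 37 °C and 5% CO2. Cells were trypsinized at 60-70% confluence and seeded at 7 × 10^3/well for 24 h. Compound was added in medium (DMSO ≤0.25%), six replicates per concentration, for 72 h. Read-out was MTS/PMS, 50 min, A492. IC50 came from three separate passages.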

[3] = Resistance index, ratio of IC50 for human KBV1 cells to IC50 for human KB31 cells; assay type: functional
Method in brief: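 Ratio of the IC50 in KB-V1 cells to the IC50 in parental KB-3-1 cells, each from a 72-h MTS/PMS proliferation assay (A492) run in parallel under the same dosing conditions (DMSO ≤0.25%, six replicates per concentration, three separate determinations).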

Row | Compound | IC50 [1] | IC50 [2] | Ratio [3]
1 | COc1ccc2c3c(c4cc(OC)c(OC)cc4c2c1)[C@@H](O)[C@H]1CCC[N+]1([O-])C3 (stereo not given in full) | 0.1 µM | 0.16 µM | 
2 | COc1ccc(C2=C(c3ccc(OC)c(OC)c3)C[C@H]3CCC[N+]3([O-])C2)cc1 (stereo not given in full) | 2.55 µM | 3.3 µM | 
3 | COc1ccc2c3c(c4cc(OC)c(OC)cc4c2c1)C[C@H]1CCC[N+]1([O-])C3 (stereo not given in full) | 0.11 µM | 0.16 µM | 
4 | COC(=O)c1ccccc1-c1c2ccc(=N)cc-2oc2cc(N)ccc12.Cl [RHODAMINE123] | 1.4 µM | > 500 µM | 500
5 | CC[C@]1(O)C[C@@H]2CN(CCc3c([nH]c4ccccc34)[C@@](C(=O)OC)(c3cc4c(cc3OC)N(C)[C@H]3[C@@](O)(C(=O)OC)[C@H](OC(C)=O)[C@]5(CC)C=CCN6CC[C@]43[C@@H]65)C2)C1 [VINBLASTINE] |  |  | 210
